Screening data: PubChem BioAssay, SRMLSC
Shown is part of a subset that was picked to be rich in hits.
Lung fibro prol – blocks proliferation of human lung fibroblasts. AID 719. LL 47 human lung fibroblast viability, ATP luminescence; stronger effect = lower value. 85,000 compounds, 1.1% hits. viability, % at 10 µM;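 active = viability at or below 50% in the single dose screen; inactive = viability above 50%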;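 also: compound exposure lasted 72 h before the ATP readout; 100% = median luminescence of untreated cell-only wells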
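Material: human lung fibroblast line LL 47, low passage; Evaluation: viability percentage against median untreated-cell control; Buffer or medium: 15% FBS in IMEM; Incubation: 72 h compound exposure at 37 °C after overnight plating; Dosing: 0.1% DMSO in all compound wells; Measured by: CellTiter-Glo luminescence.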
H69AR inhibit – growth inhibitors of human H69AR lung tumor cells | H69AR lung tumor viability, ATP luminescence, 72 h; stronger effect = lower value | viability, % at 10 µM | 85,000 compounds, 6% hits | AID 598;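 active = viability at or below 40%; inactive = viability above 40%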;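 also: multidrug resistant small cell line overexpressing MRP-1 efflux transporter; 100% = mean luminescence of untreated control wells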
HCT116 bCat-KO – beta-catenin-lacking colon tumor cell growth suppression. viability, % at 10 µM. HCT116 beta-catenin knockout viability, CellTiter-Glo, 60 h; stronger effect = lower value. 140,000 compounds, 1.5% hits;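 active = viability at or under a set limit, the compound median less 4 SD, cut at about 6% in these data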;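 also: 0% = Hyamine 1622 control at 20 µM and 100% = untreated cell control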
HCT116 PTEN-null – PTEN-deleted cell growth suppression; HCT116 PTEN-null viability, CellTiter-Glo, 60 h; stronger effect = lower value; viability, % at 10 µM; 140,000 compounds, 1.2% hits; AID 827;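 active = viability at or below a set limit, 4 SD under the median of all tested compounds, cut at about 3.7% in these data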;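 also: PTEN knockout HCT116 line with beta catenin targeted HCT116 as companion control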
HUVEC prolif 384 – inhibitors of human endothelial cell proliferation | HUVEC proliferation, CellTiter-Glo luminescence, 72 h; stronger effect = lower value | 86,000 compounds, 1.1% hits | viability, % at 10 µM (by protocol) | AID 648;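 active = viability at or below 30%; inactive = viability above 30%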;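 also: 100% = median luminescence of DMSO-only cell control wells on each plate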
Starred values were filed as active, the others as inactive.

`Cc1ccccc1OCc1nc(-c2ccc(NC(=O)c3ccc4c(c3)OCO4)cc2)no1` gave Lung fibro prol 30*, H69AR inhibit 16*, HCT116 bCat-KO 61, HCT116 PTEN-null 46 and HUVEC prolif 384 31.
Cc1ccc(-c2csc3ncnc(NCCN4CCOCC4)c23)cc1 was read as Lung fibro prol 91, H69AR inhibit 27*, HCT116 bCat-KO 92, HCT116 PTEN-null 93 and HUVEC prolif 384 93.
`CCCOc1ccc(C2/C(=C(\O)c3c(C)[nH]c(C(=O)OC)c3C)C(=O)C(=O)N2CCN(C)C)cc1` (stereo not drawn) gave Lung fibro prol 105, H69AR inhibit 94, HCT116 bCat-KO 81, HCT116 PTEN-null 78 and HUVEC prolif 384 104.
Screening COC(=O)COc1ccc(S(=O)(=O)N2CCc3ccccc3C2)cc1 returned Lung fibro prol 25*, H69AR inhibit 109, HCT116 bCat-KO 98, HCT116 PTEN-null 106 and HUVEC prolif 384 19*.
Screening CCC(=O)N1CCN(c2ccc(NC(=O)c3cc4ccccc4o3)cc2Cl)CC1 returned Lung fibro prol 42*, H69AR inhibit 10*, HCT116 bCat-KO 2.5*, HCT116 PTEN-null 3.1* and HUVEC prolif 384 2.9*.
`COc1cc2c3nnc(-c4ccc(F)cc4)c-3cn(Cc3ccc(C)cc3)c2cc1OC` gave Lung fibro prol 68, H69AR inhibit 43, HCT116 bCat-KO 85, HCT116 PTEN-null 97 and HUVEC prolif 384 38.
For COc1ccc2cc3c(N)nn(C(=O)C4CCC(C(C)(C)C)CC4)c3nc2c1 (stereo not drawn) the results were HCT116 bCat-KO 25 and HCT116 PTEN-null 16.
COC(=O)CSc1nc(N)c2c3c(sc2n1)C(c1ccccc1)SC(c1ccccc1)C3 (stereo not drawn) was read as HCT116 bCat-KO 1.1* and HCT116 PTEN-null 0.7*.
`CC(=O)C(Sc1nc(-c2ccco2)nc2c1c(=O)n(C)c(=O)n2C)C(=O)N(C)C` (stereo not drawn) gave Lung fibro prol 95, H69AR inhibit 75 and HUVEC prolif 384 97.
`CCOC(=O)C(NC(C)=O)C(OC(C)=O)c1cccc([N+](=O)[O-])c1` (stereo not drawn) gave HCT116 bCat-KO 105 and HCT116 PTEN-null 104.
O=C(/C=C/c1ccccc1)CC(O)(c1ccccc1)C(F)(F)C(F)F (stereo not drawn) was read as Lung fibro prol 32*, H69AR inhibit 1.3*, HCT116 bCat-KO 2.8* and HUVEC prolif 384 5.3*.
Screening Cc1ccc(N(CC(O)CON=C2c3ccccc3-c3ccccc32)S(C)(=O)=O)cc1 (stereo not drawn) returned Lung fibro prol 98, H69AR inhibit 15*, HCT116 bCat-KO 19, HCT116 PTEN-null 15 and HUVEC prolif 384 66.
Screening CCOc1ccc2ccccc2c1C(=O)Nc1cc(=O)n(C)c(=O)n1C returned Lung fibro prol 94, H69AR inhibit 97, HCT116 bCat-KO 95, HCT116 PTEN-null 98 and HUVEC prolif 384 93.
O=C(NNC(=O)C1CCCO1)c1ccc(F)cc1 (stereo not drawn) was read as HCT116 bCat-KO 100 and HCT116 PTEN-null 95.
Screening CN(C)C/C(Cl)=C(\Cl)c1ccccc1 returned Lung fibro prol 99, H69AR inhibit 12*, HCT116 bCat-KO 93, HCT116 PTEN-null 94 and HUVEC prolif 384 97.
`CN(C)c1ccc2c(O)cc(=O)n(C)c2c1` gave Lung fibro prol 102, H69AR inhibit 22*, HCT116 bCat-KO 73, HCT116 PTEN-null 76 and HUVEC prolif 384 95.
For O=C(Nc1nc(-c2ccccn2)cs1)C1COc2ccccc2O1 (stereo not drawn) the results were Lung fibro prol 44*, H69AR inhibit 45, HCT116 bCat-KO 7, HCT116 PTEN-null 12 and HUVEC prolif 384 32.
Screening O=C(Cn1cnc2sc(-c3ccccc3)cc2c1=O)NCc1ccccc1 returned Lung fibro prol 65, H69AR inhibit 22*, HCT116 bCat-KO 2.1*, HCT116 PTEN-null 2.2* and HUVEC prolif 384 51.
For CC1CN=C(N(C(=O)Nc2ccccc2)c2ccc(S(=O)(=O)N3CCOCC3)cc2)S1 (stereo not drawn) the results were Lung fibro prol 98, H69AR inhibit 63, HCT116 bCat-KO 86, HCT116 PTEN-null 89 and HUVEC prolif 384 85.
`COc1ccc(-c2nc(Cn3c(SCc4ccccc4F)nc4ccncc43)c(C)o2)cc1` gave Lung fibro prol 40*, H69AR inhibit 14*, HCT116 bCat-KO 54, HCT116 PTEN-null 31 and HUVEC prolif 384 30.
For CCn1cc(C2=NC(c3ccccc3)CO2)c2ccccc21 (stereo not drawn) the results were Lung fibro prol 87, H69AR inhibit 32*, HCT116 bCat-KO 92, HCT116 PTEN-null 90 and HUVEC prolif 384 71.
Screening CCOc1ccccc1CNC(=O)c1nn(CC)cc1[N+](=O)[O-] returned HCT116 bCat-KO 91 and HCT116 PTEN-null 90.
CCOC(=O)c1c(NC(=O)CSC2=NN3CCCC(=O)N=C3S2)sc2c1CCCCC2 was read as HCT116 bCat-KO 45 and HCT116 PTEN-null 48.
`COc1ccc(Cl)cc1-c1nc(-c2ccc(NC(=O)c3cccs3)cc2)no1` gave HCT116 bCat-KO 3.3* and HCT116 PTEN-null 2.5*.
Cc1ccc(S(=O)(=O)/C(C#N)=C/c2c(N3CCC(C(N)=O)CC3)nc3ccccn3c2=O)cc1 was read as Lung fibro prol 93, H69AR inhibit 95, HCT116 bCat-KO 96, HCT116 PTEN-null 100 and HUVEC prolif 384 91.
COc1ccc(S(=O)(=O)c2ccc(OC)c(OC)c2)cc1OC was read as Lung fibro prol 96, H69AR inhibit 103, HCT116 bCat-KO 95, HCT116 PTEN-null 100 and HUVEC prolif 384 99.
`Cn1c(N)c(C(=O)CCl)c(=O)n(C)c1=O` gave Lung fibro prol 76, H69AR inhibit 3.0*, HCT116 bCat-KO 85, HCT116 PTEN-null 94 and HUVEC prolif 384 89.
CCOC(=O)N1CCC(NC(=O)Cn2ncn3c(cc4sc(CC)cc43)c2=O)CC1 was read as Lung fibro prol 104, H69AR inhibit 88 and HUVEC prolif 384 100.
For O=[N+]([O-])c1cc(/C=N/OCc2c(Cl)cccc2Cl)ccc1N1CCOCC1 the results were HCT116 bCat-KO 96 and HCT116 PTEN-null 94.
`Cc1ccnc(SCCn2c(N3CCOCC3)nc3c2c(=O)n(C)c(=O)n3C)n1` gave Lung fibro prol 98, H69AR inhibit 88 and HUVEC prolif 384 101.
Screening CC1CC(C)CN(C(=O)C(NS(=O)(=O)c2ccc(Br)s2)c2ccccc2)C1 (stereo not drawn) returned HCT116 bCat-KO 70 and HCT116 PTEN-null 64.
`COc1cccc(-c2cc3nc(-c4ccccc4)cc(N4CCC5(CC4)OCCO5)n3n2)c1` gave Lung fibro prol 99, H69AR inhibit 68, HCT116 bCat-KO 46, HCT116 PTEN-null 33 and HUVEC prolif 384 70.
CCC1(c2ccc(F)cc2)NC(=O)N(CC(=O)Nc2ccc(-c3nc4ccc(C)cc4s3)cc2)C1=O (stereo not drawn) was read as HCT116 bCat-KO 1.1* and HCT116 PTEN-null 1.3*.
Screening COc1cc(S(=O)(=O)N2CCN=C2c2ccccc2)ccc1F returned Lung fibro prol 92, H69AR inhibit 23*, HCT116 bCat-KO 36, HCT116 PTEN-null 27 and HUVEC prolif 384 65.
For CCOC(=O)c1[nH]c(C)c(C(=O)Nc2ccc(C)cc2C)c1C the results were Lung fibro prol 64, H69AR inhibit 38*, HCT116 bCat-KO 29, HCT116 PTEN-null 23 and HUVEC prolif 384 67.
